Data taken from article PMC4636097 (Drug Design, Development and Therapy, 2015).

How the values were obtained:
[1] = tested on: other cDNA-expressed CYP enzymes (CYP1A1, CYP1A2, CYP1B1, CYP2A6, CYP2B6, CYP2C8, CYP2C19, CYP2D6, CYP2E1, CYP3A5); assay: Metabolism of OMT in recombinant human CYP enzymes: other isoforms; type: in vitro ADME; details: OMT 50 μM, 0.08 mg/mL enzyme, NADPH-regenerating system, 37°C, 1.5 hours
[2] = oral administration; cited from earlier work
[3] = biological target: cDNA-expressed human CYP3A4 (Homo sapiens, UniProt P08684); assay: Metabolism of OMT in recombinant human CYP enzymes: CYP3A4; type: in vitro ADME; details: OMT 50 μM, 0.08 mg/mL enzyme, NADPH-regenerating system, 37°C, 1.5 hours
[4] = tested on: pooled HLMs (human liver microsomes); assay: Kinetics of OMT metabolism; type: in vitro ADME; details: pooled HLM, formation of MT, biphasic metabolism equation
HLMs [5] = assay: Identification of OMT metabolite in HLMs; type: in vitro ADME, human; details: HLMs and NADPH, 37°C, 1.5 hours; metabolite identified as MT
Procedure, shortened: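 Test compound at 50, 100 or 200 μM with pooled human liver microsomes (0.1 mg/mL) in 50 mM KPI pH 7.4 and a glucose-6-phosphate/MgCl2/G6P dehydrogenase system, started with NADP. Controls lacked NADP. Run at 37°C for 1.5 h with shaking, then CH2Cl2 extraction. UPLC and Q-TOF MS (positive ESI); metabolite assigned by chromatographic behaviour and MS fragmentation. Triplicate.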

[6] = tested on: pooled HIMs (human intestinal microsomes); assay: Kinetics of OMT metabolism; type: in vitro ADME; details: pooled HIM, formation of MT, biphasic metabolism equation
HLMs [7] = assay: Effects of different oxygen contents on the metabolism of OMT in HLMs; type: in vitro ADME, human; details: OMT 50 μM, enzyme inactivated in boiled water for 2 h, ventilation for 30 s

Sequence of cDNA-expressed human CYP3A4 (P08684 whole entry): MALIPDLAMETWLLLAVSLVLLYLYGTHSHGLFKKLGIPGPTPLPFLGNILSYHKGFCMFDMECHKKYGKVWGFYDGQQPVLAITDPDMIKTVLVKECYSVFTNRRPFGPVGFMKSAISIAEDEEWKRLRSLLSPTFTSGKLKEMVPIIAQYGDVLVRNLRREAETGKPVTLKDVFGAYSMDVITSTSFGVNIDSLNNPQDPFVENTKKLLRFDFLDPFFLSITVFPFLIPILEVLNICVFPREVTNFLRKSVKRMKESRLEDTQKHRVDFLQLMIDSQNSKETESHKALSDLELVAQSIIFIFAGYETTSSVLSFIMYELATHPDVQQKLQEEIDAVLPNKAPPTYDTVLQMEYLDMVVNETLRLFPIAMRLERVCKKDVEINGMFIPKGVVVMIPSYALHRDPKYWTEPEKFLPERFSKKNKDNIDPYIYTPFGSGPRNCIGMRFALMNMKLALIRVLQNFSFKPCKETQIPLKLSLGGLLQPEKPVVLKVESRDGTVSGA

O=C1CCC[C@@H]2[C@H]3CCC[N+]4([O-])CCC[C@@H](CN12)[C@@H]34 (stereo partly shown) [OMT, Oxymatrine]
formation of MT by other cDNA-expressed CYP enzymes [1]: only a small amount of MT could be detected | oral absolute bioavailability [2]: 6.79% | formation of MT by CYP3A4 [3]: contributed greatly to the formation of MT | Vmax [4]: 1.49 ± 0.24 nmol/min/mg | metabolites found in HLMs (HLMs [5]): only one metabolite was found in HLMs | Vmax [6]: 0.46 ± 0.05 nmol/min/mg | metabolites in the inactivated enzyme test (HLMs [7]): no metabolites were observed
